Reference: ChEMBL document CHEMBL1135407, “Structure-based design of a parallel synthetic array directed toward the discovery of irreversible inhibitors of human rhinovirus 3C protease” (J Med Chem, 2002)

How the values were obtained:
[1] = test system: HeLa; assay: 50% cytotoxic concentration required to inhibit HRV-14 infected H1HeLa cells; format: functional; settings: Homo sapiens
[2] = target: T1, Human rhinovirus A protease (Human rhinovirus sp., UniProt Q4U254); assay: Inhibition of Human Rhinovirus 14 (HRV14) Protease 3C
T1 sequence (Q4U254 whole entry): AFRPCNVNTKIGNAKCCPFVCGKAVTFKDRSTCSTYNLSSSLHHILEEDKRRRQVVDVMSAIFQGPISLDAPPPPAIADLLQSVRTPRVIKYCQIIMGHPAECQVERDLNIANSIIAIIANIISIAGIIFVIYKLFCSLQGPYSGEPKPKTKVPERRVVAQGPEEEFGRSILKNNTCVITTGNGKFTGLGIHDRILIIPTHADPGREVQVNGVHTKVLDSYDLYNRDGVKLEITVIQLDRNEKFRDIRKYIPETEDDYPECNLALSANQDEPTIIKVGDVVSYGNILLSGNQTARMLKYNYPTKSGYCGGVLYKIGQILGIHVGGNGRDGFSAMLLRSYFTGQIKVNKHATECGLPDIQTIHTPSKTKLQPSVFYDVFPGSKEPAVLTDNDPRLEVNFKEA

[3] = target: T2, Human rhinovirus A protease (Human rhinovirus sp.) (UniProt Q4U254); assay: Rate of inactivation of Human Rhinovirus 14 (HRV14) Protease 3C
T2 sequence (whole entry): T1 sequence (Q4U254 whole entry)
Summary of the method: (§1)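 Irreversible (Michael acceptor) inactivation of HRV-14 3C protease, reported as a second-order rate of inactivation in M^-1 sec^-1.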

[4] = target: T2, Human rhinovirus A protease (Human rhinovirus sp.); assay: Ability to inactivate Human Rhinovirus 16 Protease 3C
[5] = target: T1, Human rhinovirus A protease; assay: 50% effective concentration required to inhibit Human Rhinovirus 16 Protease 3C
[6] = target: T2, Human rhinovirus A protease (Human rhinovirus sp.); assay: Ability to inactivate Human Rhinovirus 89 Protease 3C
[7] = target: T2, Human rhinovirus A protease (Human rhinovirus sp.); assay: Ability to inactivate Human Rhinovirus 2 Protease 3C
[8] = target: T1, Human rhinovirus A protease; assay: 50% effective concentration required to inhibit Human Rhinovirus 10 Protease 3C
[9] = target: T1, Human rhinovirus A protease; assay: 50% effective concentration required to inhibit Human Rhinovirus 89 Protease 3C
[10] = target: T1, Human rhinovirus A protease; assay: 50% effective concentration required to inhibit Human Rhinovirus 2 Protease 3C
[11] = target: T2, Human rhinovirus A protease (Human rhinovirus sp.); assay: Evaluated for the rate of inactivation of Human Rhinovirus 14 (HRV14) Protease 3C; summary of the method: as §1
[12] = target: T1, Human rhinovirus A protease; assay: 50% effective concentration required to inhibit Human Rhinovirus 1A Protease 3C

Structure (SMILES) | CC50 [1] [nM] | EC50 [2] [nM] | K obs / 1 [3] [M⁻¹ s⁻¹] | further results
CCOC(=O)/C=C/[C@H](C[C@@H]1CCNC1=O)NC(=O)C1=Cc2ccccc2OC1 | > 100000 | 1190 | 886 | –
CCOC(=O)/C=C/[C@H](CCC(N)=O)NC(=O)C(Cc1ccccc1)NC(=O)[C@H](CC(C)C)NC(=O)OCc1ccccc1 (stereo partly specified) | > 100000 | 540 | 25000 | K obs / 1 [4]: 6530 M⁻¹ s⁻¹; EC50 [5]: 2300 nM; K obs / 1 [6]: 3440 M⁻¹ s⁻¹; K obs / 1 [7]: 2000 M⁻¹ s⁻¹; EC50 [8]: 600 nM; EC50 [9]: 6300 nM; EC50 [10]: 1600 nM
CCOC(=O)/C=C/[C@H](C[C@@H]1CCNC1=O)NC(=O)c1ccc2ccccc2c1 | > 100000 | 150 | 1090 | K obs / 1 [7]: 110 M⁻¹ s⁻¹; EC50 [10]: 1400 nM
CCOC(=O)/C=C/[C@H](C[C@@H]1CCNC1=O)NC(=O)/C=C/c1ccc(F)c(Br)c1 | > 100000 | 630 | 2860 | –
CCOC(=O)/C=C/[C@H](C[C@@H]1CCNC1=O)NC(=O)/C=C/c1cccc(Br)c1 | > 10000 | 1400 | – | K obs / 1 [11]: 2560 M⁻¹ s⁻¹
CCOC(=O)/C=C/[C@H](C[C@@H]1CCNC1=O)NC(=O)C1=Cc2cc(Br)ccc2OC1 | > 100000 | 180 | 25000 | K obs / 1 [7]: 372 M⁻¹ s⁻¹; EC50 [8]: 550 nM
CCOC(=O)/C=C/[C@H](C[C@@H]1CCNC1=O)NC(=O)/C=C/c1ccc(C)c(Br)c1 | > 10000 | 1290 | 4080 | –
CCOC(=O)/C=C/[C@H](C[C@@H]1CCNC1=O)NC(=O)C1=Cc2cc(Cl)ccc2OC1 | > 100000 | 160 | 19700 | K obs / 1 [4]: 2200 M⁻¹ s⁻¹; K obs / 1 [7]: 385 M⁻¹ s⁻¹; EC50 [8]: 460 nM; EC50 [12]: 5100 nM; EC50 [10]: 650 nM
CCOC(=O)/C=C/[C@H](C[C@@H]1CCNC1=O)NC(=O)/C=C/c1cc2c(cc1Br)OCO2 | > 100000 | 490 | 14400 | –
CCOC(=O)/C=C/[C@H](C[C@@H]1CCNC1=O)NC(=O)/C=C/c1ccc2c(c1)OCO2 | > 10000 | 1810 | 1960 | –
CCOC(=O)/C=C/[C@H](C[C@@H]1CCNC1=O)NC(=O)c1ccc2cc(C)ccc2c1 | > 100000 | 880 | 5000 | –
CCOC(=O)/C=C/[C@H](C[C@@H]1CCNC1=O)NC(=O)/C=C/c1cc(Br)ccc1Br | – | – | 6850 | –
CCOC(=O)/C=C/[C@H](C[C@@H]1CCNC1=O)NC(=O)c1ccc2ccc(Br)cc2c1 | > 50000 | 180 | 31400 | –
CCOC(=O)/C=C/[C@H](C[C@@H]1CCNC1=O)NC(=O)c1cc(-c2ccccc2)oc1C | > 100000 | 1940 | 4740 | –
